Source: PubChem (several laboratories)
In the library only some 2.9% were active in any assay of this set; here they are far more common.
PRMT1 FP inh = PRMT1 methyltransferase inhibitors, primary screen, biochemical, fluorescence polarization; 1.3% of 370,000 active; inhibition, % at 2.79 µM; recombinant PRMT1, activity-based probe fluorescence polarization; Protein arginine N-methyltransferase 1 (Homo sapiens), Q99873;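 active = inhibition above about 21% made by adding two undisclosed values, limit read from the data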
Target sequence (Q99873 whole entry, looked up): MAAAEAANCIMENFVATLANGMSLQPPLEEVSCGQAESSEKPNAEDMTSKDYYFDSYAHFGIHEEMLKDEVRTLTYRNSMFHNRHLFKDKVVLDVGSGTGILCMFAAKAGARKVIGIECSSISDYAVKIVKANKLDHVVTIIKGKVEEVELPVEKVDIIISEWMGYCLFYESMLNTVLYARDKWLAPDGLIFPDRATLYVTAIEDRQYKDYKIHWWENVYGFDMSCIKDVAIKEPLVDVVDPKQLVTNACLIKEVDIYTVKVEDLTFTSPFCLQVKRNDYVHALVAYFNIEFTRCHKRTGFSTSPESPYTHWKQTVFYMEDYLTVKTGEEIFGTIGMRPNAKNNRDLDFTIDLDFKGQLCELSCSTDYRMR
ATG4B inh = ATG4B protease inhibitors, primary screen, biochemical, fluorescence, uHTS; Cysteine protease ATG4B (Homo sapiens), Q9Y4P1; ATG4B cleavage of LC3-PLA2, NBD-HPC fluorescence, 1 h; inhibition, % at 8.33 µM; 0.51% of 340,000 active; in the data active = inhibition above about 40%
mABHD4 FP = ABHD4 inhibitors, primary screen, biochemical, fluorescence polarization, mouse | purified mABHD4, FP-Rh probe fluorescence polarization | AID 720543, 2013 | 0.54% of 370,000 active | inhibition, % at 8.92 µM | (Lyso)-N-acylphosphatidylethanolamine lipase (Mus musculus), Q8VD66;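 active = inhibition exceeding the mean over every tested compound plus 3 SD, cut at about 30% in these data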;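 also: 0% = plate median of compound wells and 100% = S159A mutant with DMSO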
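System: mouse ABHD4 enzyme, wild type / Medium: HEPES pH 7.0, NaCl, Pluronic buffer / Reagent: FP-Rh activity-based fluorescent probe / Control set: S159A mutant high control, sample median low control / Detection: fluorescence polarization with parallel and perpendicular emission, 525/598 nm / Schedule: 45 min + 60 min at 25 °C / Compound dosing: 8.92 µM, single dose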
TCR CD3 inh = inhibitors of human TCR-CD3 interaction, primary screen, biochemical, fluorescence, TAMRA-labeled TCR probe | AID 651800, 2012 | inhibition, % at 9.4 µM | 0.37% of 360,000 active; in the data active = inhibition above about 19%;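 also: recombinant mutant TCR 2C K166C tagged with TAMRA read by polarization; 0% = receptor in buffer alone and 100% = receptor with positive control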
HTRA1 inhibitor = HTRA1 serine protease inhibitors, primary screen, biochemical, fluorescence polarization, HTS | recombinant HTRA1, FP-rhodamine activity-based probe | Q92743 | 0.5% of 340,000 active | inhibition, % at 5.96 µM | AID 504803, 2011; in the data active = inhibition above about 36%;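 also: 0% = enzyme with DMSO and 100% = wells lacking enzyme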
SIAE inh = human SIAE inhibitors, primary screen, biochemical, fluorescence polarization, FP-Rh probe, 1536-well HTS; 0.69% of 370,000 active; SIAE FP-Rh probe binding; inhibition, % at 9.66 µM; Sialate O-acetylesterase (Homo sapiens), Q9HAT2;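 active = inhibition above a cutoff: mean of compounds within the control limits plus 3 SD of those, cut at about 17% in these data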;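 also: 0% = plate median of compound wells and 100% = probe without SIAE protein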
ATG4B confirm = ATG4B protease inhibitors, retest, confirmation, biochemical, fluorescence, single concentration; shares compounds with ATG4B inh; inhibition, % at 8.33 µM; ATG4B protease fluorescent substrate cleavage assay; 92% of 320 active; in the data active = inhibition above about 39%
PLA2 counter = PLA2 enzyme inhibition, counter-screen for ATG4B inhibitor project, biochemical, single concentration, uHTS hits. purified PLA2, NBD-C6-HPC fluorescence, 45 min. shares compounds with ATG4B inh. 66% of 1,600 active. AID 588402, 2011. inhibition, % at 8.33 µM; in the data active = inhibition above about 50%
Target sequence (P04054 whole entry, looked up): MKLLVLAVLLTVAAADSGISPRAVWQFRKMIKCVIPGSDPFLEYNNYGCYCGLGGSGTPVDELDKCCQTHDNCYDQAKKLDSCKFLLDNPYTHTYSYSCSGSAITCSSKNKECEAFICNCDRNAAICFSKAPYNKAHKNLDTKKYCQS
Active calls of the source: *; / = no result shown.

SMILES	PRMT1 FP inh	ATG4B inh	mABHD4 FP	TCR CD3 inh	HTRA1 inhibitor	SIAE inh	PLA2 counter	others
CCOC(=O)CC[C@@H]1CC[C@]2(CCCN(C(=O)c3ccc4ccccc4n3)C2)O1	8	/	3	/	/	1	/
COC(=O)c1cc2c(c3c4cc(OC)ccc4n(S(=O)(=O)c4ccc(OC)cc4)c13)C(=O)N(Cc1ccc(N(C)C)cc1)C2	-1	/	1	2	/	0	/
CCN(CC)C(=O)CC[C@@H]1CC[C@]2(CCCN(Cc3ccncc3)C2)O1	-3	/	2	/	/	-6	/
CC(=C\c1ccccc1)/C=C1/SC(=S)N(CCCC(=O)O)C1=O	2	52*	14	4	-24	-1	9	ATG4B confirm=78*
Cc1oc(-c2ccccc2Cl)nc1CS(=O)CC(=O)NCc1ccccc1Cl (centres undefined)	10	46*	-2	1	-6	-3	47	ATG4B confirm=60*
O=C1C(=O)N(C/C=C/c2ccccc2)c2ccccc21	2	49*	-2	2	-54	5	54*
CCCCc1ccc(-c2noc(CCC(=O)NCC)n2)cc1	-1	/	-7	/	/	2	/
Cc1c(Cl)cccc1Nc1ccccc1C(=O)O	0	44*	2	12	-2	-6	44	ATG4B confirm=57*
CN(C)C(CNC(=O)c1ccc(NC(=O)CC#N)cc1)c1ccccc1 (centres undefined)	-5	47*	-8	3	-8	2	56*
COc1ccc(C[N+]2=C(N)NC3=C(C)Cn4c(=O)n(-c5ccccc5)c(=O)n4C3C2)c(OC)c1 (centres undefined)	3	/	7	/	/	1	/
COC(=O)c1ccc(C(=O)N2CCCC(Nc3ccc(C(C)C)cc3)C2)nc1 (centres undefined)	-2	42*	4	-1	1	11	42	ATG4B confirm=78*
Oc1ccccc1C=Nn1c(-c2ccccc2F)n[nH]c1=S	13	/	2	/	/	1	/
Cc1ccc2nc3c(c(Nc4ccc5c(c4)OCCO5)c2c1)CCC3	1	42*	0	0	-27	4	37	ATG4B confirm=65*
CC(C)c1ccc(NC(=O)NCc2ccc(F)cc2)cc1	-1	61*	-6	14	-9	-4	67*
CCOc1cc2[nH]c(=S)n(C3CCN(Cc4ccccc4)CC3)c(=O)c2cc1OCC	2	3	4	9	-6	2	/
COc1cccc(N2C(=O)CN(Cc3cc(OC)c(OC)c(OC)c3)C2=S)c1	-3	-1	-2	4	-2	-7	/
Cc1ccc(S(=O)(=O)N2CCCC(C(=O)NCc3ccco3)C2)cc1 (centres undefined)	0	/	1	/	/	1	/
CN(Cc1ccccc1C#N)S(=O)(=O)c1cccs1	-2	9	0	-4	-1	-5	/
COc1cccc(N2CCN(CC(=O)NCc3ccccc3C)CC2)c1	4	/	3	/	/	-4	/
Cc1cc(C)cc(NC(=O)c2nnn(Cc3cc(C)ccc3C)c2N)c1	/	57*	/	/	-72	/	78*
O=C(COC(=O)c1cc(Cl)ccc1[N+](=O)[O-])NCc1ccc(Cl)cc1Cl	-4	52*	-3	-5	-7	9	46	ATG4B confirm=65*
CCCCCCCCN1C(=O)[C@@H](CC(=O)NCc2cccs2)C[C@@]2(C(=O)OC)C1=C[C@H](C(C)C)O[C@@H]2C1CC1	1	/	-8	/	/	3	/
COc1cccc(Nc2nc(-c3sc(C)nc3C)cs2)c1	-3	-14	14	-1	2	6	/
Cc1c(Cl)cccc1NC(=S)NC1CCN(Cc2ccccc2)CC1	1	48*	-4	7	-6	0	58*
N#CCC[C@H]1CC[C@]2(CCCN(C(=O)C3CCCCC3)C2)O1	-4	/	2	/	/	-1	/
SMILES	PRMT1 FP inh	ATG4B inh	mABHD4 FP	TCR CD3 inh	HTRA1 inhibitor	SIAE inh	PLA2 counter	others
COc1cc(CCc2ccccc2)c(C(=O)O)c(O)c1CC=C(C)C	4	75*	-74	-4	-81	5	86*
Cc1ccc(NC(=O)CN(c2ccc(Cl)cc2)S(=O)(=O)c2cc([N+](=O)[O-])ccc2Cl)cc1	0	-11	-1	3	-7	6	/
O=c1cc(-c2ccccc2Cl)oc2c(NS(=O)(=O)c3ccccc3C(F)(F)F)ccc(O)c12	2	42*	-1	-1	-44	-12	53*
O=C(NCCCc1ccccc1)OC1CC2CC1[C@H]1CCCCN1[C@H]2Cc1ccccc1 (some centres undefined)	-1	/	0	/	/	-1	/
O=C(O)c1cc2c(cc1NC(=O)c1ccccc1OC(F)F)OCCCO2	-1	44*	10	-7	-3	1	42	ATG4B confirm=58*
CCCCc1ccc(NC(=S)NCc2cccc(OC)c2)cc1	2	80*	-39	-12	-31	-5	79*
CCc1ccccc1N(CC)C(=O)C1CCN(c2ncnc3c2nc2n3CCCCC2)CC1	4	53*	-5	2	-2	1	66*
COc1ccc(C(=O)/C=C/c2ccc(OCc3ccccc3)cc2)cc1CSCC(=O)O	4	49*	-18	-2	-53	-19	69*
COc1ccc(Cc2nnc(NC(=O)c3cccc([N+](=O)[O-])c3)s2)cc1	-1	51*	-1	3	0	3	5
Nc1[nH]c2ccccc2c1C(=O)NC1CC1	1	/	3	/	/	-2	/
Cc1ccc(C(=O)NC(=S)Nc2ccccc2N2CCCC2)cc1[N+](=O)[O-]	-1	42*	6	2	-7	10	21
CNCc1ccccc1Sc1cccc(O)c1	5	-17	2	-6	3	-12	/
O=C(Nc1ccccc1Oc1ccccc1)NC1CCCCN(Cc2ccc(Cl)cc2)C1=O (centres undefined)	0	/	3	/	/	-5	/
C[C@@H]1COc2cc(Br)ccc2S(=O)(=O)N1Cc1cn(CCC2OCCCO2)nn1	0	/	2	/	/	2	/
